Test results as given in ChEMBL document CHEMBL1157589, “Antifungal 3,5-disubstituted furanones: From 5-acyloxymethyl to 5-alkylidene derivatives” (Bioorg Med Chem, 2010).
pIC50: −log10 of the molar value. Converted amounts (≈) assume the structure as drawn.

Experiments:
Candida parapsilosis [1] = test: Antifungal activity against Candida parapsilosis ATCC 22019 after 48 hrs by microdilution method; assay type: functional; conditions: Lodderomyces parapsilosis, ATCC 22019, 48 h
Summary of the method: (§1)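 Yeasts held on Sabouraud dextrose agar. MIC by NCCLS M27-A broth microdilution in RPMI 1640 with L-glutamine, buffered with 0.165 M MOPS to pH 7.0. Compounds in DMSO (≤2% final), twofold dilutions 500–0.48. Final inoculum 5 × 10³ ± 0.2 cfu mL⁻¹. Incubated at 35 °C; absorbance at 540 nm read at 24 and 48 h. MIC is 80% growth inhibition versus control; run twice in duplicate.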

Candida parapsilosis [2] = test: Antifungal activity against Candida parapsilosis ATCC 22019 after 24 hrs by microdilution method; assay type: functional; conditions: Lodderomyces parapsilosis, ATCC 22019, 24 h; summary of the method: as §1
Nakaseomyces glabratus [3] = test: Antifungal activity against Candida glabrata 20/I after 24 hrs by microdilution method; assay type: functional; summary of the method: as §1
Nakaseomyces glabratus [4] = test: Antifungal activity against Candida glabrata 20/I after 48 hrs by microdilution method; assay type: functional; summary of the method: as §1
Candida albicans [5] = test: Antifungal activity against Candida albicans ATCC 44859 after 24 hrs by microdilution method; assay type: functional; conditions: ATCC 44859, 24 h; summary of the method: as §1
Lichtheimia corymbifera [6] = test: Antifungal activity against Absidia corymbifera 272 after 48 hrs by microdilution method; assay type: functional; conditions: Lichtheimia corymbifera, 272, 48 h
Summary of the method: (§2)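 Filamentous strains held on Sabouraud dextrose agar. NCCLS M27-A broth microdilution in RPMI 1640 with L-glutamine and 0.165 M MOPS, pH 7.0. DMSO diluent ≤2% final; twofold dilutions 500–0.48. Inoculum 5 × 10³ ± 0.2 cfu mL⁻¹ final.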

[7] = test system: Trichophyton mentagrophytes; test: Antifungal activity against Trichophyton mentagrophytes 445 after 120 hrs by microdilution method; assay type: functional; conditions: Trichophyton mentagrophytes, 445, 120 h
Summary of the method: (§3)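 Dermatophyte held on Sabouraud dextrose agar. M27-A microdilution in MOPS-buffered (0.165 M, pH 7.0) RPMI 1640 with L-glutamine. DMSO ≤2% final; twofold dilutions 500–0.48. Inoculum 5 × 10³ ± 0.2 cfu mL⁻¹ final. Incubated at 35 °C; MIC read visually at 72 and 120 h as 80% inhibition of control growth; determined twice in duplicate.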

Candida tropicalis [8] = test: Antifungal activity against Candida tropicalis 156 after 48 hrs by microdilution method; assay type: functional; conditions: Candida tropicalis, 156, 48 h; summary of the method: as §1
HeLa S3 = test: Cytostatic activity against human HeLaS3 cells after 48 hrs by XTT assay; conditions: for IC50: hela s3
Candida albicans [9] = test: Antifungal activity against Candida albicans ATCC 90028 after 24 hrs by microdilution method; assay type: functional; conditions: ATCC 90028, 24 h; summary of the method: as §1
Trichosporon beigelii [10] = test: Antifungal activity against Trichosporon beigelii 1188 after 24 hrs by microdilution method; assay type: functional; conditions: Trichosporon beigelii, 1188, 24 h; summary of the method: as §1
Clavispora lusitaniae [11] = test: Antifungal activity against Candida lusitaniae 2446/I after 48 hrs by microdilution method; assay type: functional; summary of the method: as §1
Pichia kudriavzevii [12] = test: Antifungal activity against Candida krusei ATCC 6258 after 48 hrs by microdilution method; assay type: functional; conditions: ATCC 6258, 48 h; summary of the method: as §1
Clavispora lusitaniae [13] = test: Antifungal activity against Candida lusitaniae 2446/I after 24 hrs by microdilution method; assay type: functional; summary of the method: as §1
Trichosporon beigelii [14] = test: Antifungal activity against Trichosporon beigelii 1188 after 48 hrs by microdilution method; assay type: functional; conditions: Trichosporon beigelii, 1188, 48 h; summary of the method: as §1
Pichia kudriavzevii [15] = test: Antifungal activity against Candida krusei E28 after 24 hrs by microdilution method; assay type: functional; conditions: E28, 24 h; summary of the method: as §1
CCRF-CEM = test: Cytostatic activity against human CCRF-CEM cells after 72 hrs by XTT assay; assay type: functional, cell-based; conditions: for IC50: ccrf-cem
Summary of the method: (§4)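 Leukemia cells (L1210 ATCC CCL 219, CCRF-CEM ATCC CCL 119, HL-60 ATCC CCL 240) grown in 24-well plates in RPMI 1640 with fetal calf serum. Growth assessed 72 h after drug addition. Viability measured by XTT spectrophotometric assay; potency given as IC50.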

Candida albicans [16] = test: Antifungal activity against Candida albicans ATCC 90028 after 48 hrs by microdilution method; assay type: functional; conditions: ATCC 90028, 48 h; summary of the method: as §1
Pichia kudriavzevii [17] = test: Antifungal activity against Candida krusei ATCC 6258 after 24 hrs by microdilution method; assay type: functional; conditions: ATCC 6258, 24 h; summary of the method: as §1
Aspergillus fumigatus [18] = test: Antifungal activity against Aspergillus fumigatus 231 after 48 hrs by microdilution method; assay type: functional; conditions: Aspergillus fumigatus, 231, 48 h; summary of the method: as §2
Candida tropicalis [19] = test: Antifungal activity against Candida tropicalis 156 after 24 hrs by microdilution method; assay type: functional; conditions: Candida tropicalis, 156, 24 h; summary of the method: as §1
Lichtheimia corymbifera [20] = test: Antifungal activity against Absidia corymbifera 272 after 24 hrs by microdilution method; assay type: functional; conditions: Lichtheimia corymbifera, 272, 24 h; summary of the method: as §2
Candida albicans [21] = test: Antifungal activity against Candida albicans ATCC 44859 after 48 hrs by microdilution method; assay type: functional; conditions: ATCC 44859, 48 h; summary of the method: as §1
Pichia kudriavzevii [22] = test: Antifungal activity against Candida krusei E28 after 48 hrs by microdilution method; assay type: functional; conditions: E28, 48 h; summary of the method: as §1
HL-60 = test: Cytostatic activity against human HL60 cells after 72 hrs by XTT assay; assay type: functional, cell-based; conditions: for IC50: hl-60; summary of the method: as §4
Aspergillus fumigatus [23] = test: Antifungal activity against Aspergillus fumigatus 231 after 24 hrs by microdilution method; assay type: functional; conditions: Aspergillus fumigatus, 231, 24 h; summary of the method: as §2
[24] = test system: Trichophyton mentagrophytes; test: Antifungal activity against Trichophyton mentagrophytes 445 after 72 hrs by microdilution method; assay type: functional; conditions: Trichophyton mentagrophytes, 445, 72 h; summary of the method: as §3
L1210 = test: Cytostatic activity against mouse L1210 cells after 72 hrs by XTT assay; assay type: functional, cell-based; conditions: for IC50: l1210; summary of the method: as §4

Compound: COC(=O)/C=C1\C=C(c2ccc(Br)cc2)C(=O)O1
- MIC80 (Candida parapsilosis [1]): > 125 µM
- MIC80 (Candida parapsilosis [2]): > 125 µM
- MIC80 (Nakaseomyces glabratus [3]): > 125 µM
- MIC80 (Nakaseomyces glabratus [4]): > 125 µM
- MIC80 (Candida albicans [5]): > 125 µM
- MIC80 (Lichtheimia corymbifera [6]): > 125 µM
- MIC80 [7]: > 125 µM
- MIC80 (Candida tropicalis [8]): > 125 µM
- IC50 (HeLa S3): Not Active
- MIC80 (Candida albicans [9]): > 125 µM
- MIC80 (Trichosporon beigelii [10]): > 125 µM
- MIC80 (Clavispora lusitaniae [11]): > 125 µM
- MIC80 (Pichia kudriavzevii [12]): > 125 µM
- MIC80 (Clavispora lusitaniae [13]): > 125 µM
- MIC80 (Trichosporon beigelii [14]): > 125 µM
- MIC80 (Pichia kudriavzevii [15]): > 125 µM
- IC50 (CCRF-CEM): Not Active
- MIC80 (Candida albicans [16]): > 125 µM
- MIC80 (Pichia kudriavzevii [17]): > 125 µM
- MIC80 (Aspergillus fumigatus [18]): > 125 µM
- MIC80 (Candida tropicalis [19]): > 125 µM
- MIC80 (Lichtheimia corymbifera [20]): > 125 µM
- MIC80 (Candida albicans [21]): > 125 µM
- MIC80 (Pichia kudriavzevii [22]): > 125 µM
- IC50 (HL-60): Not Active
- MIC80 (Aspergillus fumigatus [23]): > 125 µM
- MIC80 [24]: > 125 µM
- IC50 (L1210): Not Active

Compound: C/C=C1/C=C(c2ccc(Br)cc2)C(=O)O1
- MIC80 (Candida parapsilosis [1]): > 500 µM
- MIC80 (Candida parapsilosis [2]): > 500 µM
- MIC80 (Nakaseomyces glabratus [3]): > 500 µM
- MIC80 (Nakaseomyces glabratus [4]): > 500 µM
- MIC80 (Candida albicans [5]): 250 µM (≈ 66.3 µg/mL)
- MIC80 (Lichtheimia corymbifera [6]): > 500 µM
- MIC80 [7]: 31.2 µM (≈ 8.28 µg/mL)
- MIC80 (Candida tropicalis [8]): > 500 µM
- IC50 (HeLa S3): Not Active
- MIC80 (Candida albicans [9]): > 500 µM
- MIC80 (Trichosporon beigelii [10]): > 500 µM
- MIC80 (Clavispora lusitaniae [11]): > 500 µM
- MIC80 (Pichia kudriavzevii [12]): > 500 µM
- MIC80 (Clavispora lusitaniae [13]): > 500 µM
- MIC80 (Trichosporon beigelii [14]): > 500 µM
- MIC80 (Pichia kudriavzevii [15]): > 500 µM
- IC50 (CCRF-CEM): Not Active
- MIC80 (Candida albicans [16]): > 500 µM
- MIC80 (Pichia kudriavzevii [17]): > 500 µM
- MIC80 (Aspergillus fumigatus [18]): > 500 µM
- MIC80 (Candida tropicalis [19]): > 500 µM
- MIC80 (Lichtheimia corymbifera [20]): > 500 µM
- MIC80 (Candida albicans [21]): > 500 µM
- MIC80 (Pichia kudriavzevii [22]): > 500 µM
- IC50 (HL-60): Not Active
- MIC80 (Aspergillus fumigatus [23]): > 500 µM
- MIC80 [24]: 31.2 µM (≈ 8.28 µg/mL)
- IC50 (L1210): Not Active

Compound: O=C1OC(COc2ccc(C(=O)O)cc2)C=C1c1ccc(Br)cc1 (centres undefined)
- MIC80 (Candida parapsilosis [1]): 15.6 µM (≈ 6.08 µg/mL)
- MIC80 (Candida parapsilosis [2]): 7.81 µM (≈ 3.04 µg/mL)
- MIC80 (Nakaseomyces glabratus [3]): 0.97 µM (≈ 0.378 µg/mL)
- MIC80 (Nakaseomyces glabratus [4]): 1.95 µM (≈ 0.759 µg/mL)
- MIC80 (Candida albicans [5]): 0.48 µM (≈ 0.187 µg/mL)
- MIC80 (Lichtheimia corymbifera [6]): 62.5 µM (≈ 24.3 µg/mL)
- MIC80 [7]: 0.97 µM (≈ 0.378 µg/mL)
- MIC80 (Candida tropicalis [8]): 7.81 µM (≈ 3.04 µg/mL)
- pIC50 (HeLa S3; Homo sapiens, HeLa S3, 48 h, read-out: IC50): 5.57
- MIC80 (Candida albicans [9]): 0.97 µM (≈ 0.378 µg/mL)
- MIC80 (Trichosporon beigelii [10]): 7.81 µM (≈ 3.04 µg/mL)
- MIC80 (Clavispora lusitaniae [11]): 7.81 µM (≈ 3.04 µg/mL)
- MIC80 (Pichia kudriavzevii [12]): 15.6 µM (≈ 6.08 µg/mL)
- MIC80 (Clavispora lusitaniae [13]): 3.9 µM (≈ 1.52 µg/mL)
- MIC80 (Trichosporon beigelii [14]): 15.6 µM (≈ 6.08 µg/mL)
- MIC80 (Pichia kudriavzevii [15]): 7.81 µM (≈ 3.04 µg/mL)
- pIC50 (CCRF-CEM; Homo sapiens, CCRF-CEM, 72 h, read-out: IC50): 5.06
- MIC80 (Candida albicans [16]): 3.9 µM (≈ 1.52 µg/mL)
- MIC80 (Pichia kudriavzevii [17]): 7.81 µM (≈ 3.04 µg/mL)
- MIC80 (Aspergillus fumigatus [18]): 3.9 µM (≈ 1.52 µg/mL)
- MIC80 (Candida tropicalis [19]): 3.9 µM (≈ 1.52 µg/mL)
- MIC80 (Lichtheimia corymbifera [20]): 15.6 µM (≈ 6.08 µg/mL)
- MIC80 (Candida albicans [21]): 1.95 µM (≈ 0.759 µg/mL)
- MIC80 (Pichia kudriavzevii [22]): 15.6 µM (≈ 6.08 µg/mL)
- pIC50 (HL-60; Homo sapiens, HL-60, 72 h, read-out: IC50): 4.71
- MIC80 (Aspergillus fumigatus [23]): 1.95 µM (≈ 0.759 µg/mL)
- MIC80 [24]: 0.97 µM (≈ 0.378 µg/mL)
- pIC50 (L1210; Mus musculus, L1210, 72 h, read-out: IC50): 4.91
